AHR activator: AHR activators, primary screen, cell-based, luminescence, luciferase reporter, human; Aryl hydrocarbon receptor (Homo sapiens), P35869; AHR-responsive luciferase reporter cells; activation, % at 5 µM; 320,000 tested, 2.5% active; in the data active = activation above about 47%;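 note: 0% = vehicle wells and 100% = reference agonist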
Target sequence (P35869 whole entry, looked up): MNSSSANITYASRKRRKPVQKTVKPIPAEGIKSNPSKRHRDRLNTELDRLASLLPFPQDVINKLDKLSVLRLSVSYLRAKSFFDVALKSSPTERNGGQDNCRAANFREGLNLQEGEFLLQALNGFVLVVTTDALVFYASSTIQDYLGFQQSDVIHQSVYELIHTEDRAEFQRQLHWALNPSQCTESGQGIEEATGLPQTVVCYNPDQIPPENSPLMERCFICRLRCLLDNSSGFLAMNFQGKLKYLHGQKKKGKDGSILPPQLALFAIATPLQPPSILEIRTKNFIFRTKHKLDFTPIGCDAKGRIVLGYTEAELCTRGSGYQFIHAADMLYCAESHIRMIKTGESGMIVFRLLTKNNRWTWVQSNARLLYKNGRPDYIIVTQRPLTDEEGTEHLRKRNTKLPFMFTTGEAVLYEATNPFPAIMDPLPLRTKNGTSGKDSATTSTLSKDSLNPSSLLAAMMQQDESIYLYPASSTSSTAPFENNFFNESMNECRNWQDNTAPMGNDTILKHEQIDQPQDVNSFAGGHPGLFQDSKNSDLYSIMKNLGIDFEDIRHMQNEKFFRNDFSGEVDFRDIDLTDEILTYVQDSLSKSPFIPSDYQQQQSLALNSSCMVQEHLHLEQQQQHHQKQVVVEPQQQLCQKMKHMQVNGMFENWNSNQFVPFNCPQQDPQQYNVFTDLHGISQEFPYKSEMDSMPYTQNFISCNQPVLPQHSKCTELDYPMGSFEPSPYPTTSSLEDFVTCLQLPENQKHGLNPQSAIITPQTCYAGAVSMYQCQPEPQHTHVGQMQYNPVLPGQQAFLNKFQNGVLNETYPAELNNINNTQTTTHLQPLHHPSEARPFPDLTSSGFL
SR-BI HDL uptake: inhibitors of SR-BI mediated HDL lipid uptake, primary screen, ldlA[mSR-BI] cells, fluorescence, single point | Scavenger receptor class B member 1 (Mus musculus), Q61009 | ldlA[mSR-BI] CHO cells, DiI-HDL uptake fluorescence, 3 h | inhibition, % at 12.5 µM | 320,000 tested, 0.96% active | AID 488896, 2010;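 active = mean replicate inhibition of at least 70% and a set share of replicates each scoring 70 or more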;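 note: 0% = median of neutral control wells and 100% = median of positive control wells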
ABCB6 inh 2: ABCB6 transporter inhibitors, primary screen, K562-ABCB6 cells, flow cytometry, MLPCN library. ATP-binding cassette sub-family B member 6 (Homo sapiens), Q9NP58. K562-ABCB6 porphyrin accumulation, 1 h; hits give low values. fluorescence ratio to DMSO, % at 10 µM. 360,000 tested, 0.19% active. AID 602162, 2011;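 active = fluorescence ratio to DMSO below 75%, the collection mean minus 3 SD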;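 note: signal is porphyrin accumulated inside mitochondria; 100% equals median channel fluorescence of DMSO control wells; lower ratio means ABCB6 inhibition with less porphyrin fluorescence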
GAA850 FXN act: FXN promoter activators, primary screen, cell-based, luciferase luminescence, HEK293 lucGAA850. AID 540364, 2011. activation, % at 6 µM. HEK293 lucGAA850 FXN promoter luciferase reporter, 24 h; percent of 10 µM SAHA response. 360,000 tested, 0.56% active;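 active = activation above the average of all compounds screened plus 3 SD, cutoff fixed separately per campaign, cut at about 7.5% in these data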;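 note: 0% = DMSO wells and 100% = 10 µM SAHA wells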
HIF act: HIF pathway transcriptional activators, primary screen, cell-based, U2OS HRE-luciferase, luminescence | U2OS HRE-luciferase reporter; normalized: DMSO 0%, desferrioxamine 100% | activation, % at 7.5 µM (by protocol) | 300,000 tested, 0.32% active | AID 1910, 2009;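 active = mean activation of at least 10% of the iron chelator positive control signal, with at least half of replicates also reaching 10%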
SR-BI uptake up: activators of SR-BI mediated DiI-HDL uptake, primary screen, ldlA[mSR-BI] CHO cells, DiI fluorescence; 3 h; 100 = double the neutral-control signal; activation, % at 12.5 µM; 320,000 tested, 0.096% active; AID 504775, 2011;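 active = mean replicate activation of at least 60% and every replicate at or above 60%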;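 note: 0% = median plate neutral-control signal and 100% = twice that signal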
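Material: SR-BI-overexpressing, LDLR-lacking CHO cells; schedule: compound exposure 3 h, 37 °C; reagent: DiI-labelled HDL at 10 µg/mL final; technique: bottom-read fluorescence, 550/595 nm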
GAA30 FXN cntr: GAA30 FXN promoter activators, confirmation, counter-screen for GAA850 frataxin promoter activator project, cell-based, luminescence, HEK293, lucGAA30, triplicate | activation, % at 6 µM | AID 588350, 2011 | 1,900 tested, 66% active | HEK293 lucGAA30 FXN promoter luciferase, 24 h; DMSO = 0%, 5 µM ipriflavone = 100% | shares compounds with GAA850 FXN act;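 active = mean activation above the mean of solvent-only control wells plus 3 SD, cut at about 22% in these data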;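 note: counterscreen of GAA850 promoter hits where activity marks nonselective or luminescence artifacts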
GAA850 confirm: FXN GAA850 promoter activators in reporter cells, confirmation, cell-based, luminescence, HEK293 lucGAA850, triplicate; shares compounds with GAA850 FXN act; HEK293 lucGAA850 FXN promoter luciferase reporter, 24 h; 100% = activation by SAHA; activation, % at 6 µM; 1,900 tested, 86% active; AID 588351, 2011;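 active = mean activation above a set limit taken from the primary screen, cut at about 8% in these data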;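 note: 0% = DMSO wells and 100% = 10 µM SAHA wells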
An asterisk follows results filed as active; . = no result shown; ! = a repeat was not active. This is a sample that favours compounds with a hit; in the whole collection about 3.9% have one here.

SMILES	AHR activator	SR-BI HDL uptake	ABCB6 inh 2	GAA850 FXN act	HIF act	SR-BI uptake up	GAA30 FXN cntr	GAA850 confirm
Cc1cc(N)ncc1[N+](=O)[O-]	.	-17.2	104.0	0.4	.	17.2	.	.
CCCCCCOC(=O)C[N+](C)(C)CCOC1CC2CCC1(C)C2(C)C (centres undefined)	0.2	-1.5	100.0	-0.7	-0.3	1.5	.	.
O=C(Nc1sc2c(c1C(=O)NCc1ccco1)CCCC2)c1ccc2c(c1)OCO2	3.4	82.3*	98.0	10.2*	3.8	-82.3	69.2*	30.8*
CC1(Cc2ccc(C(F)(F)F)o2)C(=O)Nc2cc(-c3ccc(F)cc3F)ccc21 (centres undefined)	.	.	99.0	9.2*	.	.	20.4	13.1*
Cc1ccccc1C(=O)N=c1sccn1C	6.8	23.6	89.0	-0.7	-23.6	-23.6	.	.
C=CCOC(=O)C1=C(C)NC(SCC(=O)Nc2nccs2)=C(C#N)C1c1ccc(Cl)cc1 (centres undefined)	5.7	51.0	79.0	9.6*	-0.3	-51.0	13.9	8.9*
CN(CC(=O)Nc1cccc(F)c1)C(=O)c1ccc2c(c1)S(=O)(=O)N=C1CCCCCN12	3.4	-7.9	97.0	0.3	0.6	7.9	.	.
O=C(Nc1cc(-c2nc3ncccc3o2)ccc1Cl)c1ccc([N+](=O)[O-])o1	8.0	.	108.0	-1.7	0.1	.	.	.
Cc1cc(Nc2ccc3c(c2)OCCO3)c2ccccc2n1	34.4	9.6	99.0	-2.1	.	-9.6	.	.
CC(C)OC(=O)CSc1nc(N)c(C#N)cc1C#N	9.8	-6.2	92.0	8.4*	3.3	6.2	63.9*	28.9*
COc1cc(OC)cc(C(=O)Nc2ccc(C(=O)Nc3ccccc3OC)cc2)c1	-1.8	66.0	93.0	0.7	.	-66.0	.	.
Nc1ccc2nc(-c3cc(Cl)c(N)c(Cl)c3)[nH]c2c1	39.0	5.6	93.0	8.3*	2.8	-5.6	160.1*	50.4*
COc1ccc(N2C(=O)N3[C@H](c4ccc(Cl)cc4)[C@@H]4C(=O)N(C5CCCCC5)C(=O)[C@@H]4[C@]3(C)C2=O)cc1	15.5	-46.2	89.0	13.5*	-2.6	46.2	9.1	5.4
O=C1C=CC(=O)c2c(O)c(N3CCN(CCOCCO)CC3)c(Br)c(O)c21	.	4.9	404.0	13.5*	.	-4.9	-97.9	-29.8
O=C(O)c1ccc2oc(SCC(=O)N3CCCCC3)nc2c1	4.9	-6.0	90.0	0.3	2.0	6.0	.	.
O=C(NCc1ccco1)c1cc(-c2cccs2)on1	1.8	36.7	96.0	25.9*	20.6*	-36.7	150.2*	55.6*
Cc1ccc(S(=O)(=O)N(C)C[C@@H]2OCc3ccccc3-c3c(n(C)c4ccccc34)C(=O)N([C@H](C)CO)C[C@@H]2C)cc1	.	.	100.0	12.8*	.	.	10.1	8.8*
COc1cccc(CN(C)Cc2cc(=O)oc3cc(O)c(Cl)cc23)c1	1.4	-1.4	100.0	4.5	-1.2	1.4	.	.
CCN1CCN(CCNC(=O)c2ccc(/C=C3/Sc4ccccc4N(Cc4cccc(Cl)c4)C3=O)cc2)CC1	2.7	.	96.0	-0.6	0.3	.	.	.
CCc1ccc(NC(=O)c2cnc3n(c2=O)CCS3)cc1	24.2	-2.7	101.0	0.5	3.5	2.7	.	.
CCc1ccc(OCC(=O)NCc2ccco2)c(Br)c1	15.9	-11.5	91.0	8.6*	1.9	11.5	76.2*	24.3*
CCCCS/C(N)=N/N=C/c1ccccc1O	1.1	-27.3	95.0	7.7*	1.2	27.3	109.8*	28.1*

Screens: PubChem, several laboratories
